Shown are actives, neighbours in structure and some others; about 1.7% of the full set was active somewhere.
STEP block: STEP (human) phosphatase inhibition; 0.25% of 360,000 active; inhibition, % at 20 µM; P54829; recombinant STEP, OMFP fluorogenic substrate, fluorescence;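 active = inhibition at 20 µM, scaled per plate between control wells, above about 37%, limit read from the data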;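 note: 0% = DMSO with enzyme and substrate and 100% = substrate only without enzyme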
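Assay system: isolated STEP enzyme. Buffer or medium: pH 6.0 Bis-Tris with DTT and Tween 20. Also added: fluorogenic phosphatase substrate OMFP at 25 µM final. Dosing: 20 µM, 1% DMSO. Timing: 20 min reaction, room temperature, in the dark. Measured by: fluorescence intensity, excitation 480 nm, emission 540 nm. Evaluation: normalized % inhibition.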
Scp1 inh: blocks human Scp-1 phosphatase activity. Q9GZU7. Recombinant Scp1, phosphopeptide, malachite green phosphate absorbance. inhibition, % at 20 µM. 0.88% of 340,000 active. AID 493091;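 active = inhibition above about 50% at 20 µM, limit read from the data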;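 note: plate controls were DMSO wells with enzyme for no effect and wells lacking enzyme for full effect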
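Assay system: SCP-1 catalytic fragment, aa 76-261 | Buffer or medium: Tris acetate buffer pH 5.5 with MgCl2 and Tween-20 | Compound: One concentration, 20 µM, with 1.0% DMSO | Also added: Phospho 17-mer peptide substrate | Signal: Absorbance at 630 nm | Incubation: 45 min enzyme reaction at room temperature | Measure: % inhibition of SCP-1 phosphate liberation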
Pemphigus Ab inh: blocks pemphigus antibody binding to human desmoglein-3; binding (percent of control), % at 10 µM; 0.48% of 310,000 active; P32926; DSG3-coupled beads, scFv-anti-DSG3-GFP binding, flow cytometry; active compounds read low; AID 588358;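 active = binding more than 3 SD below its plate's average and above zero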;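 note: hits lower antibody fragment binding to DSG3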
Target sequence (P32926 whole entry, looked up, the tested form may be a part): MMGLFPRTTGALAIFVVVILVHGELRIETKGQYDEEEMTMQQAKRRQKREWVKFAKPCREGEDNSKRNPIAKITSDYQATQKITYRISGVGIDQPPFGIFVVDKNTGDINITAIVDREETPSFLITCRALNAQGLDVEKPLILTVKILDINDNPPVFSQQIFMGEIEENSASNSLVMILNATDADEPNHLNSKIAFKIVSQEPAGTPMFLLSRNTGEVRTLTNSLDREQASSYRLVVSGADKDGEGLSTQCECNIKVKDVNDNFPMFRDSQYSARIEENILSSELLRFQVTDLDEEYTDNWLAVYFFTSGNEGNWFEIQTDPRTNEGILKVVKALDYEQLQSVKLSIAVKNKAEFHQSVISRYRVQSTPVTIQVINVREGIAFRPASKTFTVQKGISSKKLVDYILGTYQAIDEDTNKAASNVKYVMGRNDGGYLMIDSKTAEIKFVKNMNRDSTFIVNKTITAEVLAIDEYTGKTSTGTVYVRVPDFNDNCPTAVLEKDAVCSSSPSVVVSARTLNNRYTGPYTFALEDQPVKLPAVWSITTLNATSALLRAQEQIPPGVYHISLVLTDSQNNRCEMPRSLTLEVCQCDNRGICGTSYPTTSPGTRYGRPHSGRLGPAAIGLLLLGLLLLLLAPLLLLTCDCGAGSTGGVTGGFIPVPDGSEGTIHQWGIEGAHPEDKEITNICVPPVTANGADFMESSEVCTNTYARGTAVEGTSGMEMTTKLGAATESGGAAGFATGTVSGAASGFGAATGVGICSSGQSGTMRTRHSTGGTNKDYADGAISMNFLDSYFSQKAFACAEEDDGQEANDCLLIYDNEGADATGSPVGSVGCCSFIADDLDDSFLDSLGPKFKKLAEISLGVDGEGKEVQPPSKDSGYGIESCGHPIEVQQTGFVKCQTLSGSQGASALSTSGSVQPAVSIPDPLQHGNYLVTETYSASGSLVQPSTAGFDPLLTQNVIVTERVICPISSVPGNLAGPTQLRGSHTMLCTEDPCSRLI
LMPTP block: blocks human LMPTP phosphatase; P24666; recombinant LMPTP-A, OMFP fluorogenic substrate, fluorescence intensity; inhibition, % at 20 µM; 0.22% of 360,000 active;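 active = compounds that cut the enzyme signal by at least half of the control window in the single-dose screen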;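 note: plate controls were DMSO wells with enzyme plus substrate for no effect and substrate without enzyme for full effect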
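Buffer or medium: Bis-Tris pH 6.0, DTT, detergent; Assay system: LMPTP-A enzyme; Quantity: 0.625 nM enzyme; Detection: endpoint fluorescence intensity; Times: 50 min dark incubation at room temperature; Controls: substrate-only low control, DMSO enzyme-plus-substrate high control; Doses: single 20 µM dose; Read-out: percent inhibition versus substrate-only and uninhibited controls; Reagent: 400 µM OMFP.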
SUMO1 PPI mod: alters human SUMO1 binding to SIM partners | 0.33% of 360,000 active | SUMO1 binding to a labelled peptide, TR-FRET, 1 h | inhibition, % at 20 µM; in the data active = inhibition above about 37%
* marks the source's active call; other numbers are inactive results.

Results for COc1ccc(NS(=O)(=O)c2cccc(C(=O)O)c2)cc1S(=O)(=O)N1CCCCC1 ?
STEP block: 2; Scp1 inh: 15; Pemphigus Ab inh: inconclusive; LMPTP block: 1; SUMO1 PPI mod: 7

Results for Cc1cc(N2CCOCC2)nc2ccc(NC(=S)N3CCN(c4ccccc4)CC3)cc12 ?
STEP block: 0; Scp1 inh: 4; Pemphigus Ab inh: 1.0*; LMPTP block: 3; SUMO1 PPI mod: -2

How did CSc1ccc(CCNC(=O)C2CCCN(S(=O)(=O)N3CCOCC3)C2)cc1 (stereo not given) do in these assays?
STEP block: -3; Scp1 inh: -2; Pemphigus Ab inh: 77*; LMPTP block: -1; SUMO1 PPI mod: 2

Results for COc1ccccc1CCC(=O)NC1CCCN(c2ccc(C(F)(F)F)cn2)C1 (stereo not given) ?
STEP block: 1; Scp1 inh: -3; Pemphigus Ab inh: 98; LMPTP block: 1; SUMO1 PPI mod: -1

How did CC1=CC(=C(C#N)C#N)C=C(C)N1CCN1CCN(C(=O)Nc2ccc(Cl)c(Cl)c2)CC1 do in these assays?
STEP block: 1; Scp1 inh: 1; Pemphigus Ab inh: 116; LMPTP block: -1; SUMO1 PPI mod: -4

What do the screens show for `CC(=O)c1ccc(OCCCC(=O)OCC(=O)Nc2ccc3[nH]c(=O)[nH]c3c2)cc1`?
STEP block: -2; Scp1 inh: -3; Pemphigus Ab inh: 101; LMPTP block: -2; SUMO1 PPI mod: 76*

Results for O=C(O[C@@H]1OC2COC(=O)c3cc(O)c(O)c(O)c3-c3c(cc(O)c(O)c3O)C(=O)O[C@@H]([C@H]1O)[C@@H]2O)c1cc(O)c(O)c(O)c1 ?
STEP block: 11; Scp1 inh: 50*; Pemphigus Ab inh: 89; LMPTP block: 14; SUMO1 PPI mod: 46*

What do the screens show for `Cc1ccccc1NC(=O)Cc1nc(COC(=O)c2ccc([N+](=O)[O-])cc2)cs1`?
STEP block: -1; Scp1 inh: -4; Pemphigus Ab inh: 103; LMPTP block: 0; SUMO1 PPI mod: -32

Results for C[C@H](CO)N1C[C@H](C)[C@@H](CN(C)S(C)(=O)=O)Oc2ccc(NC(=O)c3ccncc3)cc2C1=O ?
STEP block: 0; Scp1 inh: 14; Pemphigus Ab inh: 104; LMPTP block: -1; SUMO1 PPI mod: 1

What do the screens show for `COc1ccc(C2=NOC(C(=O)Nc3cccc(O)c3)C2)cc1` (stereo not given)?
STEP block: 0; Scp1 inh: -12; Pemphigus Ab inh: 82*; LMPTP block: 0; SUMO1 PPI mod: 1

What do the screens show for `Cc1cc(C)c(S(=O)(=O)/N=C2/C=C(Sc3ncn[nH]3)C(=O)c3ccccc32)cc1C`?
STEP block: 7; Scp1 inh: 4; Pemphigus Ab inh: 102; LMPTP block: 14; SUMO1 PPI mod: 92*

What do the screens show for `CC[n+]1c(/C=C/C=C/N(C(C)=O)c2ccccc2)sc2cc(OC)ccc21`?
Scp1 inh: 61*

How did Cc1ccccc1NC(=O)Cc1nc(COC(=O)c2cccc([N+](=O)[O-])c2)cs1 do in these assays?
STEP block: 0; Scp1 inh: -6; Pemphigus Ab inh: 78*; LMPTP block: 0; SUMO1 PPI mod: -34

How did Cc1ccccc1CN1CC2=C(CCN(Cc3ccccc3)C2=O)N2CCN=C12 do in these assays?
STEP block: -1; LMPTP block: -1; SUMO1 PPI mod: 4

Results for CC1=NN(CCc2ccccn2)C(=O)CC1 ?
STEP block: -2; Scp1 inh: -13; Pemphigus Ab inh: 104; LMPTP block: -2; SUMO1 PPI mod: 0

How did COc1ccc(CNc2nc(-c3ccccc3)nc3ccccc23)cc1OC do in these assays?
STEP block: -1; Scp1 inh: -6; Pemphigus Ab inh: 99; LMPTP block: 63*; SUMO1 PPI mod: 3

Results for NNC(=O)CP(=O)(c1ccccc1)c1ccccc1 ?
STEP block: -3; Scp1 inh: 5; LMPTP block: -1; SUMO1 PPI mod: -4

How did CC(=O)c1sc(-c2ccccc2)cc1NS(=O)(=O)c1ccc(C)cc1 do in these assays?
STEP block: 4; Scp1 inh: -7; Pemphigus Ab inh: 113; LMPTP block: 3; SUMO1 PPI mod: -6

Results for CCOC(=O)N1CCN(C(=O)C2CCN(S(=O)(=O)c3cc(OC)ccc3OC)CC2)CC1 ?
STEP block: 3; Scp1 inh: -4; Pemphigus Ab inh: 99; LMPTP block: 0; SUMO1 PPI mod: 3

How did O=C(NCCC(=O)N1CCN(C(=O)c2ccco2)CC1)c1ccccc1Cl do in these assays?
STEP block: -2; Scp1 inh: -18; Pemphigus Ab inh: 87; LMPTP block: -1; SUMO1 PPI mod: 2
